One block for each compound: values may come before it. Active and inactive are the calls of the source. The calls are words filed in the database; no cut-off is given here.
Legend:
[1] = target: T1, Receptor-type tyrosine-protein phosphatase F (Homo sapiens, UniProt P10586); assay: Inhibition of human recombinant LAR at 20 ug/mL
In short: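 Single-concentration test at 20 µg/mL. Recombinant LAR (300 nM) was preincubated 10 min with compound at pH 8.0 (Tris/NaCl/EDTA/DTT). Hydrolysis of 2 mM pNPP (stock in substrate buffer) was then followed at pH 6.0 MES buffer, room temperature. Initial rate was taken at 405 nm and expressed as % inhibition.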

[2] = target: T1, Receptor-type tyrosine-protein phosphatase F; assay: Inhibition of human recombinant LAR upto 100 uM; conditions: in the assay text read “at 20 ug/mL” for “upto 100 uM”
In short: (§1)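 Recombinant LAR (300 nM) was preincubated 10 min with inhibitor in DMSO in pH 8.0 buffer (50 mM Tris, 50 mM NaCl, 2 mM EDTA, 2 mM DTT). Reaction was started with pH 6.0 MES substrate buffer holding 2 mM pNPP, at room temperature. pNP release was read continuously at 405 nm, using the initial linear rate. IC50 came from a Hill-equation nonlinear fit, mean ± SD of three replicates.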

[3] = target: T1, Receptor-type tyrosine-protein phosphatase F; assay: Inhibition of LAR; in short: as §1
[4] = target: T1, Receptor-type tyrosine-protein phosphatase F; assay: Inhibition of human recombinant LAR
[5] = target: T2, Tyrosine-protein phosphatase non-receptor type 2 (Homo sapiens, UniProt P17706); assay: Inhibition of TCPTP
T2 sequence (P17706 whole entry): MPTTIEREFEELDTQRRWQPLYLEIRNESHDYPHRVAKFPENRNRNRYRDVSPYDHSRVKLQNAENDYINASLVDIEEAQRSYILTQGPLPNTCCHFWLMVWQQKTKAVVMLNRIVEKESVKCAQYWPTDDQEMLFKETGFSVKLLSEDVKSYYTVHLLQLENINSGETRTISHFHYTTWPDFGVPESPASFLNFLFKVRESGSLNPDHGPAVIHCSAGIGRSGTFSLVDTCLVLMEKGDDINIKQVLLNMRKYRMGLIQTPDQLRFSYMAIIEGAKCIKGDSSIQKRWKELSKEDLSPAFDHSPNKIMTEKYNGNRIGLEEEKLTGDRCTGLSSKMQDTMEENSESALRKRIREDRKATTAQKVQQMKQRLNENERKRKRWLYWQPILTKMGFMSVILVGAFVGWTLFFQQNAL

[6] = target: T1, Receptor-type tyrosine-protein phosphatase F; assay: Inhibition of dialyzed human LAR assessed as recovery of enzyme activity at 20 uM after 24 hrs
In short: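 LAR (1500 nM) was preincubated 10 min at pH 8.0 with 20 µM inhibitor or 2% DMSO, then dialyzed against enzyme buffer. Aliquots were withdrawn at set times up to 24 h and assayed for pNPP phosphatase activity at pH 6.0, read at 405 nm.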

[7] = Inhibition of Yersinia PTPase; parameters: species or system Yersinia sp.
[8] = target: T3, Receptor-type tyrosine-protein phosphatase C (Homo sapiens, UniProt P08575); assay: Inhibition of CD45
T3 sequence (P08575 whole entry): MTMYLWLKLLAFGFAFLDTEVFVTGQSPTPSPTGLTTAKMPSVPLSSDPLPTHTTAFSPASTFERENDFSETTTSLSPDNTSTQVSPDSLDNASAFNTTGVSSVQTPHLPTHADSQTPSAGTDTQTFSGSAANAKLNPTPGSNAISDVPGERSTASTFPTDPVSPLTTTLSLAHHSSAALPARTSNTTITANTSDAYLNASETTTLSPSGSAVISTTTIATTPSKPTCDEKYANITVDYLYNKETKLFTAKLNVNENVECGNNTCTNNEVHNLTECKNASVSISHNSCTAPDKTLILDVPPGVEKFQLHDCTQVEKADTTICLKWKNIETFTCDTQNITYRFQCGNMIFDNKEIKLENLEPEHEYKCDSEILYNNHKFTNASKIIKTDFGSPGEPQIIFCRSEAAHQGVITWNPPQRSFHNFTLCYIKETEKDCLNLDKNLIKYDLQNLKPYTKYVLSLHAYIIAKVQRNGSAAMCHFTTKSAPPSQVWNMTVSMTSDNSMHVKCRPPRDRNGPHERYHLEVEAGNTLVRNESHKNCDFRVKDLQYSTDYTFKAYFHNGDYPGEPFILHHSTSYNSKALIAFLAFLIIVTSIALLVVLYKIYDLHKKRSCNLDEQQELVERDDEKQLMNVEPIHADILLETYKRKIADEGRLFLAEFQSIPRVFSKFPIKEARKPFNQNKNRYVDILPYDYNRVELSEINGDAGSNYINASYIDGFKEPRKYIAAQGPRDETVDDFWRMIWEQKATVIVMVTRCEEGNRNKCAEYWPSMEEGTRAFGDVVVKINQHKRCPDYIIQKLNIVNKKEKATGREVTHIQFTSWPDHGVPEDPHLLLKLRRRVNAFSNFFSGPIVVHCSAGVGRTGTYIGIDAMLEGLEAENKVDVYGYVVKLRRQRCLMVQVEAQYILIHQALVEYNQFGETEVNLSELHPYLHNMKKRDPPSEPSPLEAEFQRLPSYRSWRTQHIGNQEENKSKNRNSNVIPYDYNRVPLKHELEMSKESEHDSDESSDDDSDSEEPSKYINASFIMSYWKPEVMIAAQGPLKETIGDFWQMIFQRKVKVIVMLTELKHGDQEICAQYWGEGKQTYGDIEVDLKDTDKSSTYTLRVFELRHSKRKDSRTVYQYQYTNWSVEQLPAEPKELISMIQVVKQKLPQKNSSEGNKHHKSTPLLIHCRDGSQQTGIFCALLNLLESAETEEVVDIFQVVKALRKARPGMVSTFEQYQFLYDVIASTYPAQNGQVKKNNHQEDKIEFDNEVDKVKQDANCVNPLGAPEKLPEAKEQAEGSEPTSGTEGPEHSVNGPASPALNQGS

[9] = target: T4, Tyrosine-protein phosphatase non-receptor type 1 (Homo sapiens, UniProt P18031); assay: Inhibition of PTP1B
T4 sequence (P18031 whole entry): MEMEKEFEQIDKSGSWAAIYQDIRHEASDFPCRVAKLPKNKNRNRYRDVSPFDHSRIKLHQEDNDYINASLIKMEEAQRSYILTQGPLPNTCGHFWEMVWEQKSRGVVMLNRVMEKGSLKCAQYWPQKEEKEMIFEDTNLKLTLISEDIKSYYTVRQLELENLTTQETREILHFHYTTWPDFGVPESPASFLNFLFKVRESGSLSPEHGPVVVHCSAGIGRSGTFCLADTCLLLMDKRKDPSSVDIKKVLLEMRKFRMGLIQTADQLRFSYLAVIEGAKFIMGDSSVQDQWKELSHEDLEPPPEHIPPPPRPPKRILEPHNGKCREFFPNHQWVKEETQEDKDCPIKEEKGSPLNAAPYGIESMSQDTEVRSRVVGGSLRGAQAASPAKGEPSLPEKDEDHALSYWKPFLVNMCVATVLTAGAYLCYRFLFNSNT

T1 sequence (P10586 whole entry): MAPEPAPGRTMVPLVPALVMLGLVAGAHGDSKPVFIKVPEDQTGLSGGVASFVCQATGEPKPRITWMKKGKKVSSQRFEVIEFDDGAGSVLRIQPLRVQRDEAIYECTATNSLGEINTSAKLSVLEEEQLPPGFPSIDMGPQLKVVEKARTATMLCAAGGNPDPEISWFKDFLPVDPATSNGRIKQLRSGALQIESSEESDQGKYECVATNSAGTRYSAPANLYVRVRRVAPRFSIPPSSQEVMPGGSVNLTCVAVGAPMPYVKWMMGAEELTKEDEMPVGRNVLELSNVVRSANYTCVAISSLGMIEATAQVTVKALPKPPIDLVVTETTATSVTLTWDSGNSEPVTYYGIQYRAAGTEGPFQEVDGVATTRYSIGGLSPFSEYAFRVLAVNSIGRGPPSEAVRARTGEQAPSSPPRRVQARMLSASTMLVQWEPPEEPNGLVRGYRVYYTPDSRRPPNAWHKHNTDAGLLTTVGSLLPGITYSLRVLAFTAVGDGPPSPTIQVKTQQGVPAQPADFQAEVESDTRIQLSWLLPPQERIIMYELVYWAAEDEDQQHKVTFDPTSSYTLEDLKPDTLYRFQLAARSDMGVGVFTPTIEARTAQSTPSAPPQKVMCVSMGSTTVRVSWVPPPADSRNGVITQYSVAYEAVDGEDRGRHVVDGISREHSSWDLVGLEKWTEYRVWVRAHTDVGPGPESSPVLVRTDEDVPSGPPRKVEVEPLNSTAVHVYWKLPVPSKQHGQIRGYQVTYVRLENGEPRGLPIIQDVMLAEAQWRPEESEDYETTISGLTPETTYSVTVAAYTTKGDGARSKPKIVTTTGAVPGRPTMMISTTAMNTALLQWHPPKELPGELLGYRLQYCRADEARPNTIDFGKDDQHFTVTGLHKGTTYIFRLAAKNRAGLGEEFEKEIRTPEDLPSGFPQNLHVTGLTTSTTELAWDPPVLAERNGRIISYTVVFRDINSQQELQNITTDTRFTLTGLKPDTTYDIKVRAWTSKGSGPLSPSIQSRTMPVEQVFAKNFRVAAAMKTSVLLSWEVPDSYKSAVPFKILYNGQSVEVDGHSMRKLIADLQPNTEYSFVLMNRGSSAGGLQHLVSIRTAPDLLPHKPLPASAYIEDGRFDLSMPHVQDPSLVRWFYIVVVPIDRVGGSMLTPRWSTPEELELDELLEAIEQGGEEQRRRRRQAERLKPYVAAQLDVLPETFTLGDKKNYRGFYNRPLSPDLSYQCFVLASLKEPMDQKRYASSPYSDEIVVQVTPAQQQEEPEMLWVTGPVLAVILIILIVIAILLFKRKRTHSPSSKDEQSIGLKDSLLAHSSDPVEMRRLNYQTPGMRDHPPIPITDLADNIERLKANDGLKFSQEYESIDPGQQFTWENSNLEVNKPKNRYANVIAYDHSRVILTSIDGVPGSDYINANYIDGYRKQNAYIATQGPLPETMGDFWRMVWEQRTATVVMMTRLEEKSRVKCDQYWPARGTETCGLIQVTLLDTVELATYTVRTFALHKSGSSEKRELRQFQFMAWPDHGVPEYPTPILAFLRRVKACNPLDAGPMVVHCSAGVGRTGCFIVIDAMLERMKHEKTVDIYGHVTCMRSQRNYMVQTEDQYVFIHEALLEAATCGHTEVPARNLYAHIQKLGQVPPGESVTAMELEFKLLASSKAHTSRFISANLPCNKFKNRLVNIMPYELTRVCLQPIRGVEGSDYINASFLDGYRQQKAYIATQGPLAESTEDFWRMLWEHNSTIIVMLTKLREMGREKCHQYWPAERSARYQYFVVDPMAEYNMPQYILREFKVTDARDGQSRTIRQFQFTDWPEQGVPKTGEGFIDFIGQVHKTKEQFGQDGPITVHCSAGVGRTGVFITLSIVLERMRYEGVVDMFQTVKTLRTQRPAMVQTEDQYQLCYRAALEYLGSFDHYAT

Structure (SMILES): COC(=O)c1ccc(OC)c(CO)c1CCO
- inhibition [1]: < 5%
- Activity [2]: inactive

Structure (SMILES): O=C(O)COc1c(C(=O)O)sc(-c2ccc(NC(=O)c3cccnc3)cc2)c1Br
- IC50 [3]: 320 µM

Structure (SMILES): CSc1ccnc(C[S+]([O-])c2nc3cc(OC(C)C)ccc3[nH]2)c1 (stereo unspecified)
- IC50 [3]: 18.2 µM
- IC50 [5]: 0.68 µM

Structure (SMILES): CC(=O)NC(Cc1ccc(N(C(=O)C(=O)O)c2ccccc2C(=O)O)c2ccccc12)C(=O)NCCCCCOc1cc2ccccc2cc1C(=O)O (stereo unspecified)
- Ki [3]: 1.3 µM
- Ki [5]: 0.049 µM

Structure (SMILES): COc1ccc(C(=O)O)c(CCO)c1CO
- inhibition [1]: < 5%
- Activity [2]: inactive

Structure (SMILES): O=C(O)C(=O)c1ccc(OCc2cc(COc3ccc(C(=O)C(=O)O)cc3)cc(COc3ccc(C(=O)C(=O)O)cc3)c2)cc1
- IC50 [7]: 1.7 µM

Structure (SMILES): O=C(O)COc1c(O)cc(-c2cc(C(F)(F)F)cc(C(F)(F)F)c2)cc1OCc1cccc(C(F)(F)F)c1
- IC50 [3]: 116 µM
- IC50 [8]: 0.28 µM
- IC50 [9]: 2 µM

Structure (SMILES): COC(=O)c1ccc(OC)c(C=O)c1CC=O
- inhibition [1]: < 5%
- Activity [2]: inactive

Further lines, results first:

- IC50 [4]: 1.53 µM
Structure (SMILES): COc1c(C=O)c2c(c3c1CC(C)(C)C3)C(=O)OC(O)C2 (stereo unspecified)

- inhibition [1]: 20%
- Activity [6]: Active
Structure (SMILES): COc1ccc2c(c1C=O)CC(O)OC2 (stereo unspecified)

- inhibition [1]: < 5%
Structure (SMILES): COc1ccc2c(c1)CC(O)OC2=O (stereo unspecified)

- inhibition [1]: < 5%
Structure (SMILES): COc1ccc2c(c1C=O)CCOC2=O

- IC50 [4]: 21.9 µM
Structure (SMILES): COc1ccc2c(c1C=O)CC(O)OC2=O (stereo unspecified)
